ChEMBL document CHEMBL2331152, “Multivalent Interactions: Synthesis and Evaluation of Melanotropin Multimers - Tools for Melanoma Targeting” (ACS Med Chem Lett, 2013)
Each block holds one compound with its values, some of them ahead of it. Calls of active or inactive are those of the source. The rule behind the calls is not given here.

Tests used:
Melanocortin receptor 4 [1] = molecular target: T1, Melanocortin receptor 4 (Homo sapiens, UniProt P32245); assay: Displacement of Eu-NDP-alpha-MSH from human MC4R expressed in HEK293 cells by time resolved fluorescence binding assay relative to multimer 1M; assay type: cell-based
In short: (§1)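 Competition binding on HEK293 cells transfected to overexpress MC4R, against europium-labelled NDP-α-MSH tracer, read by time-resolved fluorescence. IC50 values are averaged from four experiments run in quadruplicate. Relative potency is expressed against the monovalent ligand.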

Melanocortin receptor 4 [2] = molecular target: T1, Melanocortin receptor 4; assay: Inhibition of human MC4R expressed in HEK293 cells assessed as cAMP accumulation by chemiluminescent immunoassay; assay type: functional, cell-based
HEK293 [3] = assay: Cytotoxicity against human HEK293 cells assessed as cell viability at 1 uM upto 48 hrs; assay type: cell-based; conditions: hek293, 48 h
In short: (§2)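 Cell viability was measured at three concentrations and three incubation times, up to 48 h. Values are expressed as % of untreated control and are the average of three independent experiments run in triplicate.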

HEK293 [4] = assay: Cytotoxicity against human HEK293 cells assessed as cell viability at 10 uM upto 2 days; assay type: cell-based; conditions: hek293, 48 h; in short: as §2
HEK293 [5] = assay: Drug uptake in human HEK293 cells assessed as localization measured at 3 mins of incubation by FM 1-43 dye-microscopy; assay type: ADME, cell-based; conditions: hek293, 0.05 h
HEK293 [6] = assay: Drug uptake in human HEK293 cells assessed as localization at cell surface measured after 90 mins of incubation by FM 1-43 dye-microscopy; assay type: ADME, cell-based
In short: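 Ligands were Cy5-labelled through a triarginine linker and incubated with cells for 90 min. The membrane probe FM 1-43 was added two minutes before image acquisition. Membrane localization was assessed by epifluorescence microscopy.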

Melanocortin receptor 4 [7] = molecular target: T1, Melanocortin receptor 4; assay: Displacement of Eu-NDP-alpha-MSH from human MC4R expressed in HEK293 cells by time resolved fluorescence binding assay; assay type: cell-based; in short: as §1

T1 sequence (P32245 whole entry): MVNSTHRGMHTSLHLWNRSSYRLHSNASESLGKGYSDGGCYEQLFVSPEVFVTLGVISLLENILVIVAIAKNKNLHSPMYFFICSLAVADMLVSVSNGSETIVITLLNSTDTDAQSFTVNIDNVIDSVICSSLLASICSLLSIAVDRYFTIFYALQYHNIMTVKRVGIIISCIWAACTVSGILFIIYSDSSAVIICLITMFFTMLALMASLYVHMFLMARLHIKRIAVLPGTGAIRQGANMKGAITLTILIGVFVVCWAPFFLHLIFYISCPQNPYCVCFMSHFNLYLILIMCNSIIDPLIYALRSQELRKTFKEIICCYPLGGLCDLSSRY

SMILES: N=C(N)NCCC[C@H](NC(=O)[C@@H](Cc1ccccc1)NC(=O)[C@H](Cc1cnc[nH]1)NC(=O)CCc1cn(CC(=O)NCCCC(CCCNC(=O)Cn2cc(CCC(=O)N[C@@H](Cc3cnc[nH]3)C(=O)N[C@H](Cc3ccccc3)C(=O)N[C@@H](CCCNC(=N)N)C(=O)N[C@@H](Cc3c[nH]c4ccccc34)C(N)=O)nn2)(NC(=O)CNC(=O)Cn2cc(CCC(=O)N[C@@H](Cc3cnc[nH]3)C(=O)N[C@H](Cc3ccccc3)C(=O)N[C@@H](CCCNC(=N)N)C(=O)N[C@@H](Cc3c[nH]c4ccccc34)C(N)=O)nn2)C(=O)NCCC(N)=O)nn1)C(=O)N[C@@H](Cc1c[nH]c2ccccc12)C(N)=O (stereo not given in full)
- fold change (FC) (Melanocortin receptor 4 [1]): 350
- Activity (Melanocortin receptor 4 [2]): Active

SMILES: N=C(N)NCCC[C@H](NC(=O)[C@@H](Cc1ccccc1)NC(=O)[C@H](Cc1cnc[nH]1)NC(=O)CCc1cn(CC(=O)NCC(=O)NC(CCCNC(=O)Cn2cc(CCC(=O)N[C@@H](Cc3cnc[nH]3)C(=O)N[C@H](Cc3ccccc3)C(=O)N[C@@H](CCCN=C(N)N)C(=O)N[C@@H](Cc3c[nH]c4ccccc34)C(N)=O)nn2)(CCCNC(=O)Cn2cc(CCC(=O)N[C@@H](Cc3cnc[nH]3)C(=O)N[C@H](Cc3ccccc3)C(=O)N[C@@H](CCCN=C(N)N)C(=O)N[C@@H](Cc3c[nH]c4ccccc34)C(N)=O)nn2)C(=O)NCCC(N)=O)nn1)C(=O)N[C@@H](Cc1c[nH]c2ccccc12)C(N)=O
- Activity (HEK293 [3]): Non-toxic
- Activity (HEK293 [4]): Non-toxic

- Drug uptake (HEK293 [5]): Not Active
- Drug uptake (HEK293 [6]): Active
SMILES: CN1/C(=C/C=C/C=C/C2=[N+](CCCCCC(=O)NCCCC[C@H](NC(=O)[C@@H](CCCNC(=N)N)NC(=O)[C@H](CCCNC(=N)N)NC(=O)[C@@H](CCCNC(=N)N)NC(=O)CCNC(=O)C(CCCNC(=O)Cn3cc(CCC(=O)N[C@@H](Cc4cnc[nH]4)C(=O)N[C@H](Cc4ccccc4)C(=O)N[C@@H](CCCNC(=N)N)C(=O)N[C@@H](Cc4c[nH]c5ccccc45)C(N)=O)nn3)(CCCNC(=O)Cn3cc(CCC(=O)N[C@@H](Cc4cnc[nH]4)C(=O)N[C@H](Cc4ccccc4)C(=O)N[C@@H](CCCNC(=N)N)C(=O)N[C@@H](Cc4c[nH]c5ccccc45)C(N)=O)nn3)NC(=O)CNC(=O)Cn3cc(CCC(=O)N[C@@H](Cc4cnc[nH]4)C(=O)N[C@H](Cc4ccccc4)C(=O)N[C@@H](CCCNC(=N)N)C(=O)N[C@@H](Cc4c[nH]c5ccccc45)C(N)=O)nn3)C(N)=O)c3ccccc3C2(C)C)C(C)(C)c2ccccc21 (stereo not given in full)

- Drug uptake (HEK293 [5]): Not Active
- Drug uptake (HEK293 [6]): Active
SMILES: CC(=O)NCC(=O)NC(CCCNC(=O)CCNC(=O)C(CCCNC(=O)Cn1cc(CCC(=O)N[C@@H](Cc2cnc[nH]2)C(=O)N[C@H](Cc2ccccc2)C(=O)N[C@@H](CCCNC(=N)N)C(=O)N[C@@H](Cc2c[nH]c3ccccc23)C(N)=O)nn1)(CCCNC(=O)Cn1cc(CCC(=O)N[C@@H](Cc2cnc[nH]2)C(=O)N[C@H](Cc2ccccc2)C(=O)N[C@@H](CCCNC(=N)N)C(=O)N[C@@H](Cc2c[nH]c3ccccc23)C(N)=O)nn1)NC(=O)CNC(=O)Cn1cc(CCC(=O)N[C@@H](Cc2cnc[nH]2)C(=O)N[C@H](Cc2ccccc2)C(=O)N[C@@H](CCCNC(=N)N)C(=O)N[C@@H](Cc2c[nH]c3ccccc23)C(N)=O)nn1)(CCCNC(=O)CCNC(=O)C(CCCNC(=O)Cn1cc(CCC(=O)N[C@@H](Cc2cnc[nH]2)C(=O)N[C@H](Cc2ccccc2)C(=O)N[C@@H](CCCNC(=N)N)C(=O)N[C@@H](Cc2c[nH]c3ccccc23)C(N)=O)nn1)(CCCNC(=O)Cn1cc(CCC(=O)N[C@@H](Cc2cnc[nH]2)C(=O)N[C@H](Cc2ccccc2)C(=O)N[C@@H](CCCNC(=N)N)C(=O)N[C@@H](Cc2c[nH]c3ccccc23)C(N)=O)nn1)NC(=O)CNC(=O)Cn1cc(CCC(=O)N[C@@H](Cc2cnc[nH]2)C(=O)N[C@H](Cc2ccccc2)C(=O)N[C@@H](CCCNC(=N)N)C(=O)N[C@@H](Cc2c[nH]c3ccccc23)C(N)=O)nn1)C(=O)NCCC(=O)N[C@H](CCCNC(=N)N)C(=O)N[C@@H](CCCNC(=N)N)C(=O)N[C@H](CCCNC(=N)N)C(=O)N[C@@H](CCCCNC(=O)CCCCC[N+]1=C(/C=C/C=C/C=C2/N(C)c3ccccc3C2(C)C)C(C)(C)c2ccccc21)C(N)=O (stereo not given in full)

SMILES: CC(=O)NCC(=O)NC(CCCNC(=O)CCNC(=O)C(CCCNC(=O)Cn1cc(CCC(=O)N[C@@H](Cc2cnc[nH]2)C(=O)N[C@H](Cc2ccccc2)C(=O)N[C@@H](CCCNC(=N)N)C(=O)N[C@@H](Cc2c[nH]c3ccccc23)C(N)=O)nn1)(CCCNC(=O)Cn1cc(CCC(=O)N[C@@H](Cc2cnc[nH]2)C(=O)N[C@H](Cc2ccccc2)C(=O)N[C@@H](CCCNC(=N)N)C(=O)N[C@@H](Cc2c[nH]c3ccccc23)C(N)=O)nn1)NC(=O)CNC(=O)Cn1cc(CCC(=O)N[C@@H](Cc2cnc[nH]2)C(=O)N[C@H](Cc2ccccc2)C(=O)N[C@@H](CCCNC(=N)N)C(=O)N[C@@H](Cc2c[nH]c3ccccc23)C(N)=O)nn1)(CCCNC(=O)CCNC(=O)C(CCCNC(=O)Cn1cc(CCC(=O)N[C@@H](Cc2cnc[nH]2)C(=O)N[C@H](Cc2ccccc2)C(=O)N[C@@H](CCCNC(=N)N)C(=O)N[C@@H](Cc2c[nH]c3ccccc23)C(N)=O)nn1)(CCCNC(=O)Cn1cc(CCC(=O)N[C@@H](Cc2cnc[nH]2)C(=O)N[C@H](Cc2ccccc2)C(=O)N[C@@H](CCCNC(=N)N)C(=O)N[C@@H](Cc2c[nH]c3ccccc23)C(N)=O)nn1)NC(=O)CNC(=O)Cn1cc(CCC(=O)N[C@@H](Cc2cnc[nH]2)C(=O)N[C@H](Cc2ccccc2)C(=O)N[C@@H](CCCNC(=N)N)C(=O)N[C@@H](Cc2c[nH]c3ccccc23)C(N)=O)nn1)C(=O)NCCC(N)=O (stereo not given in full)
- fold change (FC) (Melanocortin receptor 4 [1]): 104
- Activity (HEK293 [3]): Non-toxic
- Activity (Melanocortin receptor 4 [2]): Active
- Activity (HEK293 [4]): Non-toxic

- Drug uptake (HEK293 [5]): Not Active
- Drug uptake (HEK293 [6]): Active
SMILES: CCCC[C@H](NC(=O)[C@H](CO)NC(=O)[C@H](Cc1ccc(O)cc1)NC(=O)[C@H](CO)NC(C)=O)C(=O)N[C@@H](CCC(=O)O)C(=O)N[C@@H](Cc1cnc[nH]1)C(=O)N[C@H](Cc1ccccc1)C(=O)N[C@@H](CCCNC(=N)N)C(=O)N[C@@H](Cc1c[nH]c2ccccc12)C(=O)NCC(=O)N[C@@H](CCCCNC(=O)CCCCC[N+]1=C(/C=C/C=C/C=C2/N(C)c3ccccc3C2(C)C)C(C)(C)c2ccccc21)C(=O)N1CCC[C@H]1C(=O)N[C@H](C(N)=O)C(C)C

SMILES: CC(=O)NCCCC(CCCNC(C)=O)(NC(=O)CNC(=O)Cn1cc(CCC(=O)N[C@@H](Cc2cnc[nH]2)C(=O)N[C@H](Cc2ccccc2)C(=O)N[C@@H](CCCN=C(N)N)C(=O)N[C@@H](Cc2c[nH]c3ccccc23)C(=O)O)nn1)C(=O)NCCC(N)=O
- IC50 (Melanocortin receptor 4 [7]): 4.9 µM
